From PubChem BioAssay come the findings set out here.

The nature of one assay: LAP4-GFP expression modulators in yeast, confirmation, cell-based, cherry picks, flow cytometry, mother/daughter gates (AID 2271).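 Also: ratio of sample to DMSO plate mean so 100% equals DMSO level.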 Particulars: S. cerevisiae LAP4-GFP strain, 3 h, measured here: daughter cell gate response, at 10 µM, stronger effect = higher value, 100 means same as DMSO control. Put shortly:
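System – GFP-fusion yeast strain · Amount – 0.2 OD600 cells · Buffer or medium – SC growth medium · Dosing – single test-compound dose, 10 µM final · Schedule – 3 h treatment at 30 °C with rotation · Detection – GFP by flow cytometry · Read-out – per-gate (all, mother, daughter) GFP response vs DMSO · Benchmarks – positive rapamycin (400 ng/mL), negative DMSO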
In the case of `O=C1c2ccccc2-c2onc3ccc(Oc4ccccc4)c1c23`, the GFP response relative to DMSO came to 136%.
Same read-out and setting: under `CCOc1nnc(C)c2c(C)n(-c3cccc(OC)c3)nc12` stands 98.7%; under `O=C(C#Cc1ccccc1)c1cccc([N+](=O)[O-])c1`, 166%.
Still for that read-out and setting: under `COC(=O)c1ccc2nc(Nc3nc4c(F)cc(F)cc4s3)sc2c1` stands 90.4%.
Molecule `O=C(C#Cc1cccc([N+](=O)[O-])c1)c1ccccc1` gave a GFP response relative to DMSO of 167%.
The same measure, in the same setting: under `COC(=O)n1c(=S)oc2cc(Cl)ccc21` stands 105%; under `O=C(/C=C/c1ccc(Cl)c([N+](=O)[O-])c1)c1cccnc1`, 192%; under `COCCN1C(=O)/C(=C/c2ccc(N3CCCC3)cc2C)SC1=S`, 117%.
Turning to `N=c1c(C(=O)NCc2ccco2)cc2c(=O)n3ccccc3nc2n1CCc1ccccc1`, the GFP response relative to DMSO worked out at 99.2%.
On the same count and under the same terms, the value for `COc1cccc2sc(Nc3nc(-c4ccccn4)cs3)nc12` was 201%.
Still for that read-out and setting: the value for `Oc1ccc2ccccc2c1/C=N/Nc1nnc(-c2ncc[nH]2)c2ccccc12` was 119%; that for `CN(C)c1ccc(/C=C/C(=O)c2cccc(Br)c2)cc1` was 97.5%; that for `CN(c1ccccc1)c1ccc(/C=c2\s/c(=C(/C#N)C(=O)C(C)(C)C)n(Cc3ccco3)c2=O)cc1` was 240%.
On the same count and under the same terms, the value for `CS(=O)(=O)N1N=C(c2ccccc2)CC1c1ccc2c(c1)OCO2` (stereo unspecified) was 466%; that for `CCOC(=O)N1CCN(C(=O)CCc2ccc(S(=O)(=O)NCCc3ccccc3)cc2)CC1` was 99%; that for `CC(C)(C)c1ccc(C(=O)CC(Sc2ccc(Cl)cc2)C(=O)O)cc1` (stereo unspecified) was 112%.
With `Cc1cc(C)c(C(=O)Cn2cnc3cc([N+](=O)[O-])ccc3c2=O)cc1C`, the GFP response relative to DMSO turned out to be 88.2%.
On the same count and under the same terms, the value for `CC(C)(C)C(=O)/C=c1\s/c(=C\c2ccc(-c3ccc([N+](=O)[O-])cc3)o2)c(=O)n1CC(=O)NC(N)=O` was 99.7%.

Staying with this assay, now noted: S. cerevisiae LAP4-GFP strain, 3 h, measured here: mother cell gate response, at 10 µM, stronger effect = higher value, 100 means same as DMSO control.
For the molecule `O=C1c2ccccc2-c2onc3ccc(Oc4ccccc4)c1c23`, the GFP response relative to DMSO amounted to 150%.
The same measure, in the same setting: under `CCOc1nnc(C)c2c(C)n(-c3cccc(OC)c3)nc12` stands 100%; under `O=C(C#Cc1ccccc1)c1cccc([N+](=O)[O-])c1`, 183%.
Still for that read-out and setting: under `COC(=O)c1ccc2nc(Nc3nc4c(F)cc(F)cc4s3)sc2c1` stands 93%.
Regarding `O=C(C#Cc1cccc([N+](=O)[O-])c1)c1ccccc1`, the GFP response relative to DMSO is 178%.
For the molecule `COC(=O)n1c(=S)oc2cc(Cl)ccc21`, the GFP response relative to DMSO was determined as 110%.
The same measure, in the same setting: under `O=C(/C=C/c1ccc(Cl)c([N+](=O)[O-])c1)c1cccnc1` stands 215%; under `COCCN1C(=O)/C(=C/c2ccc(N3CCCC3)cc2C)SC1=S`, 116%; under `N=c1c(C(=O)NCc2ccco2)cc2c(=O)n3ccccc3nc2n1CCc1ccccc1`, 90.8%.
In the case of `COc1cccc2sc(Nc3nc(-c4ccccn4)cs3)nc12`, the GFP response relative to DMSO worked out at 240%.
Still for that read-out and setting: under `Oc1ccc2ccccc2c1/C=N/Nc1nnc(-c2ncc[nH]2)c2ccccc12` stands 128%.
Still for that read-out and setting: the value for `CN(C)c1ccc(/C=C/C(=O)c2cccc(Br)c2)cc1` was 102%; that for `CN(c1ccccc1)c1ccc(/C=c2\s/c(=C(/C#N)C(=O)C(C)(C)C)n(Cc3ccco3)c2=O)cc1` was 231%.
On the same count and under the same terms, under `CS(=O)(=O)N1N=C(c2ccccc2)CC1c1ccc2c(c1)OCO2` (stereo unspecified) stands 439%; under `CCOC(=O)N1CCN(C(=O)CCc2ccc(S(=O)(=O)NCCc3ccccc3)cc2)CC1`, 94.4%.
`CC(C)(C)c1ccc(C(=O)CC(Sc2ccc(Cl)cc2)C(=O)O)cc1` (stereo unspecified): the GFP response relative to DMSO came to 125%.
Same read-out and setting: the value for `Cc1cc(C)c(C(=O)Cn2cnc3cc([N+](=O)[O-])ccc3c2=O)cc1C` was 91.3%.
Consider `CC(C)(C)C(=O)/C=c1\s/c(=C\c2ccc(-c3ccc([N+](=O)[O-])cc3)o2)c(=O)n1CC(=O)NC(N)=O`, for which the GFP response relative to DMSO turned out to be 103%.
